Measured values from different studies.
Lines come from different studies, so protocols differ.

| Compound | organism | observed | method | strain | time | quantity | result |
| --- | --- | --- | --- | --- | --- | --- | --- |
| CS(=O)(=O)Nc1cccc(-n2c(/C=C/c3ccc(F)cc3)nc3ccccc3c2=O)c1 | Enterococcus faecium | microbial growth | broth dilution | NCTC7171 | – | MIC | > 128 mg/L |
| Nc1nonc1-c1nc2cnccc2n1C1CCCCC1 | Trypanosoma brucei | parasite growth | – | – | – | EC50 | 1.26 µM |
| O=C(O)c1cn(C2CC2)c2cc(N3CCNCC3)c(F)cc2c1=O | Mycobacterium intracellulare | microbial growth | – | ATCC23068 | – | IC50 | 0.69 µM |
| Cl.NCc1ccc(Oc2ccc(-c3noc(-c4ccc(O)cc4)n3)cc2)cc1 | Enterococcus faecium | microbial growth | broth dilution | – | 24 h | MIC | 4 mg/L |
| COc1cc(Nc2ncc3c(C)nc(-c4cccc(C(F)(F)F)c4)n3n2)cc(OC)c1OC | Trypanosoma brucei | parasite growth | – | – | – | EC50 | 0.158 µM |
| N#Cc1ccc(/C=C/c2nc3ccccc3c(=O)n2-c2cccc(CC(=O)O)c2)cc1 | Enterococcus faecium | microbial growth | broth dilution | NCTC7171 | – | MIC | > 128 mg/L |
| C[C@@H]1[C@H](O)[C@@H](C)/C=C/C=C/C=C/C=C/C=C/C=C/C=C/[C@H](O[C@@H]2O[C@H](C)[C@@H](O)[C@H](N)[C@@H]2O)C[C@@H]2O[C@](O)(C[C@@H](O)C[C@@H](O)[C@H](O)CC[C@@H](O)C[C@@H](O)CC(=O)O[C@H]1C)C[C@H](O)[C@H]2C(=O)O | Candida albicans | microbial growth | – | ATCC90028 | – | IC50 | 0.3 µM |
| CC(=O)Nc1cccc(-n2c(/C=C/c3ccc(F)cc3)nc3ccccc3c2=O)c1 | Enterococcus faecium | microbial growth | broth dilution | NCTC7171 | – | MIC | > 128 mg/L |
| CNCCc1ccc(Oc2ccc(-c3noc(-c4ccc(O)cc4)n3)cc2)cc1.Cl | Enterococcus faecium | microbial growth | broth dilution | – | 24 h | MIC | 4 mg/L |
| CCCN(CCS(C)(=O)=O)Cc1ccc(-c2ccc3ncnc(Nc4ccc(OCc5cccc(F)c5)c(Cl)c4)c3c2)o1 | Trypanosoma brucei | parasite growth | – | – | – | EC50 | 2 µM |
| O=C(O)c1cn(C2CC2)c2cc(N3CCNCC3)c(F)cc2c1=O | Mycobacterium intracellulare | microbial growth | resazurin | ATCC23068 | – | IC50 | 0.48 mg/L |
